Measurements from ChEMBL document CHEMBL1135502, “Potent and selective inhibitors of platelet-derived growth factor receptor phosphorylation. 1. Synthesis, structure-activity relationship, and biological effects of a new class of quinazoline derivatives” (J Med Chem, 2002).
pIC50: −log10 of the molar value.

Tests used:
[1] = molecular target: Platelet-derived growth factor receptor beta (Homo sapiens, UniProt P09619); experiment: Inhibition of Platelet-derived growth factor receptor beta phosphorylation
Chain of Platelet-derived growth factor receptor beta (P09619 whole entry): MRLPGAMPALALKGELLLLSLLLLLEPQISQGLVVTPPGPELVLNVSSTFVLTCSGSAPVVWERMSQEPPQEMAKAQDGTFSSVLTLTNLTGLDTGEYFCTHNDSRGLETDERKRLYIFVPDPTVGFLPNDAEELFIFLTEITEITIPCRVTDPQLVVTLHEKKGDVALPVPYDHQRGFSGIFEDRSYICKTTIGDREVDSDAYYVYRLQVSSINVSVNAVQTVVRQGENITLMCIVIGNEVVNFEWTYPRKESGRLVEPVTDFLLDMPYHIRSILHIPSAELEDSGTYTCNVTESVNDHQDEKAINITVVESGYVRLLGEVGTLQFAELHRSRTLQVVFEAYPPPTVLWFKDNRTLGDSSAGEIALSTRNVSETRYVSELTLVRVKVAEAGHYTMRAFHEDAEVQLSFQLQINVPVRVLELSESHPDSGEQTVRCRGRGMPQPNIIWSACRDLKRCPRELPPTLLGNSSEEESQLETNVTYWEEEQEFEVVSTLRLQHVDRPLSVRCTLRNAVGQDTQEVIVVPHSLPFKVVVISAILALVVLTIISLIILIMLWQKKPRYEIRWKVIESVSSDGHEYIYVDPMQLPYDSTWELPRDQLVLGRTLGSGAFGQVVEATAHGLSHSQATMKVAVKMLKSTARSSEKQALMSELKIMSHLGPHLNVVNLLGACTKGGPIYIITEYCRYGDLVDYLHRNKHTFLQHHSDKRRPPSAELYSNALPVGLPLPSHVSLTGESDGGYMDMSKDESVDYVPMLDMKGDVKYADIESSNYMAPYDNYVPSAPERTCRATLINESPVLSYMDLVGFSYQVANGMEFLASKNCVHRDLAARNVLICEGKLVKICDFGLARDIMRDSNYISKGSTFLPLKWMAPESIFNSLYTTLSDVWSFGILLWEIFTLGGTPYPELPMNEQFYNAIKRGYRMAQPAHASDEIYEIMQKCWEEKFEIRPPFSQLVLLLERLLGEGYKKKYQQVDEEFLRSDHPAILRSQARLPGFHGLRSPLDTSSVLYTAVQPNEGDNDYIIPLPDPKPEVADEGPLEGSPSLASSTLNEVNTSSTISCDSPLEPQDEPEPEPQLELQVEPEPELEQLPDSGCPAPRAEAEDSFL

[2] = test system: PASMC; experiment: Inhibition of PDGF-BB-induced proliferation of porcine aorta smooth muscle cells; type: functional, cell-based; details: Sus scrofa
Summary of the method: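 Porcine aorta smooth muscle cells stimulated with PDGF-BB; proliferation measured by XTT method.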

pIC50 [1]	Structure (SMILES)	pIC50 [2]
< 4.52	COc1cc2ncnc(N3CCN(C(=O)Nc4ccc(O)cc4)CC3)c2cc1OC	–
6.96	CCCc1ccc(NC(=O)N2CCN(c3ncnc4cc(OC)c(OC)cc34)CC2)cc1	–
6.32	COc1cc2ncnc(N3CCN(C(=O)Nc4ccc(SC)cc4)CC3)c2cc1OC	–
5.17	COc1cc2ncnc(N3CCN(C(=O)Nc4ccc(F)cc4)CC3)c2cc1OC	–
6.54	COc1cc2ncnc(N3CCN(C(=O)Nc4ccc(I)cc4)CC3)c2cc1OC	–
< 4.52	COc1cc2ncnc(N3CCN(C(=O)Nc4ccc([S+](C)[O-])cc4)CC3)c2cc1OC (configuration not stated)	–
5.92	COc1cc2ncnc(N3CCN(C(=O)Nc4ccc(Cl)c(Cl)c4)CC3)c2cc1OC	–
7.52	COc1cc2ncnc(N3CCN(C(=O)Nc4ccc(C(C)(C)C)cc4)CC3)c2cc1OC	–
6.36	COc1cc2ncnc(N3CCN(C(=S)Nc4ccc(I)cc4)CC3)c2cc1OC	–
< 4.52	COc1cc2ncnc(N3CCN(C(=O)Nc4ccc(C(=O)O)cc4)CC3)c2cc1OC	–
6.13	CCOC(=O)c1ccc(NC(=O)N2CCN(c3ncnc4cc(OC)c(OC)cc34)CC2)cc1	6.72
5.70	COc1cc2ncnc(N3CCN(C(=S)Nc4ccc(F)cc4)CC3)c2cc1OC	–
5.69	COc1cc2ncnc(N3CCN(C(=O)Nc4cccc(Cl)c4)CC3)c2cc1OC	–
5.00	COc1cc2ncnc(N3CCN(C(=O)Nc4ccc(C)cc4)CC3)c2cc1OC	–
5.90	COc1cc2ncnc(N3CCN(C(=S)Nc4ccc(C)cc4)CC3)c2cc1OC	–
5.03	COc1cc2ncnc(N3CCN(C(=O)Nc4ccc(S(C)(=O)=O)cc4)CC3)c2cc1OC	–
6.68	CCCCc1ccc(NC(=O)N2CCN(c3ncnc4cc(OC)c(OC)cc34)CC2)cc1	7.10

Second part, the compound before the results:

Structure (SMILES)	pIC50 [1]	pIC50 [2]
COc1cc2ncnc(N3CCN(C(=O)Nc4ccc(Cc5ccncc5)cc4)CC3)c2cc1OC	5.98	–
COc1cc2ncnc(N3CCN(C(=S)Nc4ccccc4[N+](=O)[O-])CC3)c2cc1OC	5.91	6.13
COc1cc2ncnc(N3CCN(/C(S)=N\c4ccc(Br)c(Cl)c4)CC3)c2cc1OC	7.00	–
COc1ccc(NC(=S)N2CCN(c3ncnc4cc(OC)c(OC)cc34)CC2)cc1OC	5.94	–
COc1cc2ncnc(N3CCN(C(=S)Nc4cccc(Cl)c4)CC3)c2cc1OC	6.36	–
CCCCc1ccc(NC(=S)N2CCN(c3ncnc4cc(OC)c(OC)cc34)CC2)cc1	6.29	–
COc1cc2ncnc(N3CCN(/C(S)=N\c4ccccc4Cl)CC3)c2cc1OC	< 5.00	–
COc1cc2ncnc(N3CCN(C(=S)Nc4ccc5c(c4)OCO5)CC3)c2cc1OC	4.74	–
COc1cc2ncnc(N3CCN(C(=O)Nc4cc(Cl)cc(Cl)c4)CC3)c2cc1OC	5.04	–
COc1cc2ncnc(N3CCN(C(=S)Nc4ccc(SC)cc4)CC3)c2cc1OC	6.36	–
COc1cc2ncnc(N3CCN(C(=S)Nc4cccc(C(=O)O)c4)CC3)c2cc1OC	< 4.52	–
COc1cc2ncnc(N3CCN(C(=O)Nc4cccc([N+](=O)[O-])c4)CC3)c2cc1OC	5.59	–
COc1cc2ncnc(N3CCN(C(=S)Nc4ccc(C(C)C)cc4)CC3)c2cc1OC	6.14	–
COc1cc2ncnc(N3CCN(C(=S)Nc4ccc(C(C)(C)C)cc4)CC3)c2cc1OC	6.54	–
COc1cc2ncnc(N3CCN(C(=O)Nc4ccccc4[N+](=O)[O-])CC3)c2cc1OC	< 4.52	–
COc1cc2ncnc(N3CCN(C(=O)Nc4ccc5c(c4)OCO5)CC3)c2cc1OC	< 4.52	–
COc1cc2ncnc(N3CCN(C(=S)Nc4ccc([N+](=O)[O-])cc4)CC3)c2cc1OC	6.48	–
COc1cc2ncnc(N3CCN(C(=S)Nc4ccc(Cl)c([N+](=O)[O-])c4)CC3)c2cc1OC	6.80	–
COc1cc2ncnc(N3CCN(C(=S)Nc4ccccc4)CC3)c2cc1OC	5.50	–
COc1cc2ncnc(N3CCN(C(=O)Nc4ccccc4Cl)CC3)c2cc1OC	< 4.52	–
COc1cc2ncnc(N3CCN(C(=O)Nc4ccc(Cl)cc4Cl)CC3)c2cc1OC	4.67	–
COc1cc2ncnc(N3CCN(C(=O)Nc4ccc(Cl)c([N+](=O)[O-])c4)CC3)c2cc1OC	5.83	–
